Data on six compounds can be found in ChEMBL document CHEMBL1124685, “Synthesis, DNA-binding properties, and antitumor activity of novel distamycin derivatives” (J Med Chem, 1989).

Each structure is given as a SMILES string.

The test system of data set [1] is L1210. The data set can be described thus: Median survival time of treated to the control mice with L1210 tumor cells. The format is functional, Mus musculus. An outline of the steps:
(§1)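 CDF1 mice inoculated intraperitoneally with 10⁵ L1210 or L1210/L-PAM cells per mouse, then treated intraperitoneally after tumor transplant. T/C % = median survival time of treated mice / median survival time of controls × 100. Activity criterion is T/C ≥ 125%. Optimal nontoxic dose (OD) is defined as a dose below LD10.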

Data set [2] relates to L1210. The data set is described as follows: Tested in vivo for optimal non-toxic dose against L1210 cell line in CDF1 mice. Particulars: mouse. The format is ADME, organism-based. An outline of the steps: as §1
In data set [3] the test system is L1210/LPAM. The data set is described as follows: Median survival time of treated to the control was determined in L1210/LPAM cell line. The format is functional, Mus musculus. An outline of the steps: as §1
In data set [4] the test system is L1210/LPAM. The data set can be described thus: Tested in vivo for optimal non-toxic dose against L1210/LPAM cell line in CDF1 mice. The format is ADME, organism-based. Conditions: mouse. In outline: as §1
A further data set concerns HeLa. The data set can be described thus: Tested in vitro for the dose inhibiting cell proliferation by 50% against HeLa cell line after 24 hr treatment at conc. of 10E-6. The format is functional. Conditions: Homo sapiens, read-out: ID50 (the source's name).
Data set [5] relates to L1210. The data set is described as follows: Tested in vitro for the cytotoxicity as number of viable cells against L1210 cell line after 4 hr treatment and 48 hr incubation in drug-free medium at conc. of 10E-6. Conditions: Mus musculus, L1210, 4 h treatment, 48 h drug-free incubation; read-out: ID50 (the source's name).
Another data set concerns HEp-2. The data set can be described thus: Tested in vitro for the cytotoxicity as number of viable cells against Hep-2 cell line after 72 hr treatment at conc. of 10E-6. The format is functional. Particulars: Homo sapiens, HEp-2, 72 h; read-out: ID50 (the source's name). In outline:
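Cytotoxicity read as number of viable cells. Hep-2 (MEM) received 72-h continuous drug treatment. L1210 and L1210/L-PAM (RPMI 1640) received 4-h treatment followed by 48-h incubation in drug-free medium. Media contained 10% fetal calf serum, glutamine, streptomycin and penicillin, at 37 °C in humidified 5% CO2.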

Data set [6] has as its system L1210/LPAM. The data set can be described thus: Tested in vitro for the cytotoxicity as number of viable cells against L1210/LPAM cell line after 4 hr treatment and 48 hr incubation in drug-free medium at conc. of 10E-6. Conditions: Mus musculus, 48 h drug-free incubation, read-out: ID50 (the source's name).
Data set [7] is described as follows: Tested in vitro for the resistance index ratio (ID50) of L1210/LPAM to L1210 cell line. It counts as functional. In outline: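 Resistance index = ID50 (L1210/L-PAM) / ID50 (L1210), where ID50 is the dose inhibiting proliferation by 50%. Cells were exposed to drug for 4 h, then incubated 48 h in drug-free medium. Culture was RPMI 1640 with 10% fetal calf serum, glutamine and antibiotics, at 37 °C in 5% CO2.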

Data set [8] has as its system L1210. The data set can be described thus: Median survival time of treated to the control was determined in L1210 cell line. The format is functional, Mus musculus. In outline: as §1

Take `Cl.Cn1cc(NC(=O)c2cc(NC(=O)c3cc(NC(=O)c4ccc(N(CCCl)CCCl)cc4)cn3C)cn2C)cc1C(=O)NCCC(=N)N` [TALLIMUSTINE CHLORIDE]: the T/C was 175% in the data set on L1210 [1] and 144% in the data set with L1210/LPAM [3]. Besides, the OD with L1210 [2] and in the data set on L1210/LPAM [4] was 3.12 mg/kg throughout. The IC50 amounted to 20 nM with HeLa, 1220 nM in the data set with L1210 [5], 190 nM in the data set on HEp-2 and 360 nM in the data set on L1210/LPAM [6].
For the compound `Cn1cc(NC(=O)c2cc(NC(=O)c3cc(NC=O)cn3C)cn2C)cc1C(=O)NCCC(=N)N` [STALLIMYCIN], the T/C in the data set with L1210 [1] is given as 113%; in the data set with L1210/LPAM [3], 106%. In addition, the OD in the data set on L1210 [2] and in the data set on L1210/LPAM [4] was 200 mg/kg each time. The IC50 in the data set on HeLa was determined as 48000 nM; in the data set with L1210 [5] it was 488000 nM; in the data set on HEp-2, 97000 nM; in the data set on L1210/LPAM [6] it was 343000 nM. In data set [7], the Ratio stood at 0.7.
Take `N[C@@H](Cc1ccc(N(CCCl)CCCl)cc1)C(=O)O` [MELPHALAN]: the values for the T/C in the data set on L1210 [8] and in the data set with L1210/LPAM [3] were 192% and 104%, respectively. Moreover, the OD with L1210 [2] and in the data set on L1210/LPAM [4] was 10 mg/kg throughout. Further, the IC50 in the data set with HeLa was found to be 1770 nM; in the data set on L1210 [5], 1700 nM; in the data set with HEp-2, 980 nM; with L1210/LPAM [6], 13100 nM. For the same compound, the Ratio in data set [7] came to 7.7.
On to `Cl.Cn1cc(NC(=O)c2cc(NC(=O)c3cc(NC(=O)c4cc(N(CCCl)CCCl)cn4C)cn3C)cn2C)cc1C(=O)NCCC(=N)N`, for which the T/C in the data set on L1210 [1] is reported as 188%; in the data set on L1210/LPAM [3], 167%. Besides, the OD in the data set with L1210 [2] and with L1210/LPAM [4] was 0.39 mg/kg in each case. Also, the IC50 is 60 nM in the data set with HeLa, 80 nM in the data set with L1210 [5], 100 nM with HEp-2 and 70 nM in the data set on L1210/LPAM [6]. For the same compound, in data set [7], the Ratio is reported as 0.87.
As for `Cl.Cn1cc(NC(=O)c2cc(NC(=O)c3cc(NC(=O)c4cc(N(CCCl)CCCl)cs4)cn3C)cn2C)cc1C(=O)NCCC(=N)N`, the T/C with L1210 [1] is reported as 132%; in the data set with L1210/LPAM [3] it was 111%. For the same compound, the OD with L1210 [2] and in the data set with L1210/LPAM [4] was 1.56 mg/kg in each case. Further, the IC50 stood at 50 nM in the data set with HeLa, 1930 nM with L1210 [5], 90 nM with HEp-2 and 1320 nM in the data set with L1210/LPAM [6]. Also, the Ratio in data set [7] is listed as 0.69.
For `Cl.Cn1cc(NC(=O)c2cc(NC(=O)c3cc(N(CCCl)CCCl)cn3C)cn2C)cc1C(=O)NCCC(=N)N`, the T/C in the data set on L1210 [1] worked out at 138%; in the data set on L1210/LPAM [3] it was 122%. In addition, the OD in the data set with L1210 [2] came to 1.56 M; in the data set with L1210/LPAM [4], 1.56 mg/kg. Moreover, the IC50 in the data set with HeLa stood at 1950 nM; in the data set with L1210 [5], 3530 nM; in the data set on HEp-2 it was 1220 nM; with L1210/LPAM [6] it was 4560 nM. The Ratio in data set [7] was found to be 1.3.

For orientation: T/C means the result in the treated group divided by that in the control group, in per cent.
